CRFBP-R2 block – antagonists of CRF-BP/CRF-R2 complex, primary screen, cell-based, HEK293, calcium dye fluorescence, uHTS; CRF-induced calcium fluorescence; 0.59% of 350,000 active; inhibition, % at 11.8 µM;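 active means inhibition of the ligand-induced calcium signal above about 50% at the single tested concentration, limit read from the data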
CRFBP-R2 agonist – agonists of CRF-BP/CRF-R2 complex, primary screen, cell-based, HEK293, calcium dye fluorescence, uHTS | CRF-binding protein / CRF receptor 2 complex (human) | calcium dye fluorescence (FLIPR); percent of saturating CRF peptide response | activation, % at 13.2 µM | 0.46% of 350,000 active | AID 588473, 2011;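 active means activation of at least 50%, plus an integration ratio under a set limit after plate pattern correction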;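 further: plate controls were neutral control wells without compound for no effect and CRF at EC100 for full effect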
TRPML3 agonist – human TRPML3 channel agonists, primary screen, cell-based, HEK293 TRPML3-YFP, Fluo-8 calcium fluorescence, 3 µM; 100% = the carbachol control signal; activation, % at 3 µM; AID 1448, 2008; 0.29% of 220,000 active; Mucolipin-3 (Homo sapiens), Q8TDD5;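 active means activation above its plate's cutoff, the mean activation of the plate's test wells plus 3 SD, cut at about 12% in these data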;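 further: 0% = DMSO only wells and 100% = carbachol wells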
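Material: TRPML3-YFP stable HEK293 cells | Dosing: One concentration, 3 µM nominal, 0.3% DMSO | Timing: 125 s total fluorescence read per well | Technique: Fluo-8 calcium dye fluorescence, ex 470-495, em 515-575 nm | Measure: Percent activation from peak-to-basal fluorescence ratio, scaled between DMSO and carbachol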
GPR7 antagonist – GPR7 receptor antagonists, primary screen, cell-based, fluorescence, single concentration | Neuropeptides B/W receptor type 1 (Homo sapiens), P48145 | GPR7-expressing cells, fluorescence antagonist assay | inhibition, % at 4.4 µM | 1.1% of 290,000 active; in the data active means inhibition above about 16%, passing the limit was not always enough;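 further: cells stimulated with the agonist NPW; 0% = agonist with vehicle and 100% = vehicle without agonist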
Target sequence (P48145 whole entry, looked up): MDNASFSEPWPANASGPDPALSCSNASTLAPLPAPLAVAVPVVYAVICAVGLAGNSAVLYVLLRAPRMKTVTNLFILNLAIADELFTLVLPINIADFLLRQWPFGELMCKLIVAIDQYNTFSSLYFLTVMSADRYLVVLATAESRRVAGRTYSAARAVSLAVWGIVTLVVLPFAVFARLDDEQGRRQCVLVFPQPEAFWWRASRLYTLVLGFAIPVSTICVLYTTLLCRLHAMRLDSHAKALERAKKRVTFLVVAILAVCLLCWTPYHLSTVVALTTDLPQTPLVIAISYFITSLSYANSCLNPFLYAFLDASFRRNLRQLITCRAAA
zfTRPN1 agonist – zebrafish TRPN1 channel agonists, primary screen, cell-based, HEK293, calcium fluorescence | transient receptor potential cation channel N1 (TRPN1/NompC), Danio rerio | HEK293 zebrafish TRPN1-YFP, Fluo-8 calcium fluorescence; 100% = response to 87 µM carbachol | activation, % at 3 µM | 0.18% of 220,000 active | AID 1424, 2008;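 active means activation above its plate's cutoff, the mean activation of test wells on that plate plus 3 SD, cut at about 19% in these data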;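 further: 0% = DMSO alone and 100% = 87 µM carbachol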
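Material: zebrafish TRPN1-YFP in HEK293 cells; Doses: single test compound dose, 3 µM nominal, 0.3% DMSO; Timing: dye loading 1 h at 37 °C, then 30 min room temperature; Technique: intracellular calcium fluorescence with Fluo-8; Benchmarks: high carbachol 87 µM, low DMSO alone.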
Numbers without * were called inactive. Hits are enriched below; roughly 2% of the tested compounds scored in any of these assays.

What do the screens show for `N#C/C(=C/c1ccc(-c2ccc(S(N)(=O)=O)cc2)o1)c1nc2ccccc2s1`?
CRFBP-R2 block: -233.9; CRFBP-R2 agonist: 203.3*; TRPML3 agonist: 13.7*; GPR7 antagonist: 10.9; zfTRPN1 agonist: 12.9

Results for O=C(COc1ccc(F)cc1Cl)N(Cc1nnc(-c2ccccc2Cl)o1)C1CC1 ?
CRFBP-R2 block: -10.4; CRFBP-R2 agonist: -2.1; GPR7 antagonist: 3.6

How did Cc1cccc(N(Cc2ccccc2)C(=O)c2cccc(S(=O)(=O)N3CC(C)OC(C)C3)c2)c1 (configuration not stated) do in these assays?
CRFBP-R2 block: 10.0; CRFBP-R2 agonist: -2.6

How did c1cc(-c2nnc(-c3ccncc3)o2)ccn1 do in these assays?
CRFBP-R2 block: -7.5; CRFBP-R2 agonist: 0.6; TRPML3 agonist: -0.1; GPR7 antagonist: -20.2; zfTRPN1 agonist: 0.1

What do the screens show for `COC(=O)C1=NN(C(=O)c2ccc(C)cc2)C(O)(c2ccc(Cl)cc2)C1` (configuration not stated)?
CRFBP-R2 block: -15.1; CRFBP-R2 agonist: 86.3*; TRPML3 agonist: 0.0; GPR7 antagonist: -3.1; zfTRPN1 agonist: 0.4

How did COc1ccc(CCNC(=O)C2CC(=O)N(C3CCCCC3)C2)cc1OC (configuration not stated) do in these assays?
CRFBP-R2 block: -7.4; CRFBP-R2 agonist: 2.2; GPR7 antagonist: -19.6

How did Cc1c(C(=O)OC/C(O)=C(\C#N)c2nc3ccccc3[nH]2)oc2ccc(Br)cc12 do in these assays?
CRFBP-R2 block: 4.8; CRFBP-R2 agonist: 0.9; TRPML3 agonist: 1.0; GPR7 antagonist: -5.2; zfTRPN1 agonist: 2.3

How did O=C(OCc1ccccc1)N1CCC2CC1c1ccc(N3CCNCC3)cc12 (configuration not stated) do in these assays?
CRFBP-R2 block: 6.1; CRFBP-R2 agonist: 0.9

What do the screens show for `CCC(C)c1ccccc1NC(=O)COc1ccc(-n2cnnn2)cc1` (configuration not stated)?
CRFBP-R2 block: 4.4; CRFBP-R2 agonist: -1.4

How did O=C(CN1C(=O)c2cccnc2Oc2ccc(Cl)cc21)N1CCOCC1 do in these assays?
CRFBP-R2 block: -1.4; CRFBP-R2 agonist: 1.5; GPR7 antagonist: -8.9

What do the screens show for `CCOC(=O)Nc1ccc2c(c1)N(C(=O)CN1CCN(C)CC1)c1ccccc1CC2`?
CRFBP-R2 block: 5.8; CRFBP-R2 agonist: 1.4; GPR7 antagonist: 1.6

Results for O=S(=O)(c1ccccc1)N1CCC(O)(CSc2ccc(F)cc2)CC1 ?
CRFBP-R2 block: -19.9; CRFBP-R2 agonist: -0.4; TRPML3 agonist: 4.5; GPR7 antagonist: 17.9*; zfTRPN1 agonist: 8.8

How did Brc1ccc(CSc2nnc(Cc3c[nH]c4ccccc34)o2)cc1 do in these assays?
CRFBP-R2 block: 50.3*; CRFBP-R2 agonist: -2.8; TRPML3 agonist: 0.1; GPR7 antagonist: -5.3; zfTRPN1 agonist: -1.0

What do the screens show for `COC(=O)CSc1nnc(CSc2nc(C)cc(C)n2)n1Cc1ccco1`?
CRFBP-R2 block: 2.3; CRFBP-R2 agonist: -0.4; TRPML3 agonist: 0.1; GPR7 antagonist: -6.9; zfTRPN1 agonist: -1.5

Results for O=C(Nc1nnc(-c2ccccc2)o1)c1nc2ccccc2s1 ?
CRFBP-R2 block: -65.1; CRFBP-R2 agonist: 139.6*

What do the screens show for `Cc1cccc(N2C(=O)C(O)=C(C(=O)c3cccs3)C2c2ccc(C(C)C)cc2)n1` (configuration not stated)?
CRFBP-R2 block: -0.9; CRFBP-R2 agonist: 62.4*; TRPML3 agonist: 1.0; GPR7 antagonist: -12.6; zfTRPN1 agonist: -0.5

How did OC(CNCCc1ccccc1)COc1ccc(OCC(O)CNCCc2ccccc2)cc1 (configuration not stated) do in these assays?
CRFBP-R2 block: -26.3; CRFBP-R2 agonist: 0.1; TRPML3 agonist: 1.4; GPR7 antagonist: 32.5*; zfTRPN1 agonist: 1.3

Results for O=C(NNC(=S)Nc1ccc(Cl)cc1)c1ccccc1OC(F)F ?
CRFBP-R2 block: -52.0; CRFBP-R2 agonist: 51.1*; TRPML3 agonist: 2.8; GPR7 antagonist: -4.8; zfTRPN1 agonist: 3.7

How did CN1/C(=C\C=C(/C#N)C(=O)Nc2ccc(Cl)cc2)C(C)(C)c2ccccc21 do in these assays?
CRFBP-R2 block: -193.3; CRFBP-R2 agonist: 140.7*; TRPML3 agonist: 0.3; GPR7 antagonist: -7.7; zfTRPN1 agonist: 5.2

How did COc1cc2ccccc2cc1C(=O)N/N=C/c1ccc2c(c1)OCO2 do in these assays?
CRFBP-R2 block: 53.3*; CRFBP-R2 agonist: -1.0; GPR7 antagonist: 6.5
